Measured values gathered from unrelated publications.
Target: Serine/threonine-protein kinase 38-like (STK38L, Homo sapiens, UniProt Q9Y2H1)

Cn1c2c(c3ccc(Cl)c(Cl)c31)C(C#N)C(C)(C)NC2=O (centres unmarked)
ΔTm (thermal stability; DSF; 10 µM): -0.1 °C

CC(C)(O)[C@H]1CC[C@H](Nc2ccc3ncc(-c4cccc(C(F)(F)F)c4)n3n2)CC1
remaining activity (enzyme activity; inhibitor; 1 µM): 91.9%

Cc1ccc(C(=O)Nc2ccc(CN3CCN(C)CC3)c(C(F)(F)F)c2)cc1C#Cc1cnc2cccnn12
remaining activity (enzyme activity; 23.5 nM): 99%

COc1cc(Cl)c(C(=O)N[C@@H](CN[C@H]2CC[C@@H](N)CC2)Cc2ccc(C#N)cc2)cc1-c1ccc(CN[C@H](C)c2ccc(C)cc2)o1
remaining activity (enzyme activity; inhibitor; 1 µM): 91%

CCN1CCN(Cc2ccc(NC(=O)c3ccc(C)c(/C=C/c4cnc5[nH]ccc5c4OC)c3)cc2C(F)(F)F)CC1
inhibition (target engagement in cells; inhibitor; chemoproteomics; A-375; 50 nM): -0.856%

CN(C)C(=O)Cn1cc(-c2nc([C@@](C)(c3ccc(-c4cnc(N)nc4)cc3)C3CC3)no2)cn1
remaining binding (binding; competition with immobilised ligand; 1 µM): 91%

CCC1(CC)NC(=O)c2c(c3ccc(Cl)c(Cl)c3n2C)C1C#N (centres unmarked)
ΔTm (thermal stability; DSF; 10 µM): 0 °C

CC/C(=N\NC(=O)NCc1cccc(O)c1)c1ccc(O)c(C)c1O
inhibition (enzyme activity; inhibitor; 0.1 µM): 19.5%

C[C@@H]1CN(c2cc(-c3nn(C)c4ccc(OC5(C)CC5)cc34)ncn2)C[C@H](C)O1
remaining binding (cell-free assay; competition with immobilised ligand; 1 µM): 72%

Cn1c2c(c3ccccc31)C(C#N)C(C)(C)NC2=O (centres unmarked)
ΔTm (thermal stability; DSF; 10 µM): 0 °C

CN(C(=O)c1ccccc1)c1cc(N(C)c2ccc3c(c2)CCc2ccc(C(=O)NCCN4CCOCC4)cc2C3=O)ccc1F
remaining binding (cell-free assay; competition with immobilised ligand; 1 µM): 47%

CCN1CCN(Cc2ccc(NC(=O)c3ccc(C)c(Oc4ccnc5[nH]ccc45)c3)cc2C(F)(F)F)CC1
inhibition (target engagement in cells; inhibitor; chemoproteomics; Huh-7; 1 µM): -11.8%

Cc1nc(N2CC[C@@H](O)C2)ncc1-c1cc(C(F)(F)F)cc2[nH]ncc12
remaining binding (binding; competition with immobilised ligand; 1 µM): 87%

CCN1CCC2(CC1)NC(=O)c1c(c3ccc(Cl)c(Cl)c3n1C)C2C#N (racemic)
ΔTm (thermal stability; DSF; 10 µM): 0 °C

COc1cc(-c2cc(-c3ccc(N4CCNCC4)cc3)cnc2C)cc(OC)c1OC
inhibition (enzyme activity; inhibitor; 1 µM): 0%

Cn1c2c(Cl)c(Cl)ccc2c2cn[nH]c(=O)c21
ΔTm (thermal stability; DSF; 10 µM): 0.1 °C

O=C(O)[C@@H]1[C@@H](Cn2nnc3ccccc3c2=O)CC[C@H]1C(=O)c1ccc(OCCC2CCOCC2)cc1
remaining binding (binding; competition with immobilised ligand; 1 µM): 100%

Cn1c2c(c3ccc(Cl)c(Cl)c31)C(C#N)C1(CCOCC1)NC2=O (centres unmarked)
ΔTm (thermal stability; DSF; 10 µM): -0.2 °C

COCCOc1nc(-c2ccc(Cl)nc2)nc2c1CN(C(=O)c1ncn3ccccc13)CC2
remaining binding (cell-free assay; competition with immobilised ligand; 0.1 µM): 100%

Cc1sc(C(=O)NC2COC2)cc1-n1cc(NC(=O)Nc2c(F)cccc2Cl)cn1
remaining activity (enzyme activity; inhibitor; 10 µM): 95.1%
